Source: publication PMC9827907 (Chemmedchem, 2022)
Read-outs that look alike come from different tables or passages of the source. Values belong to the compound of their own block, whether it stands above or below them.

What was measured:
P. falciparum Dd2 = assay: 72-hour [3H]hypoxanthine incorporation assay, field adapted strain Dd2; assay type: cell-based; conditions: Plasmodium falciparum, DD2, read-out: IC50, Dd2
Method in brief: (§1)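 Intraerythrocytic asexual-stage activity was measured against field-adapted drug-resistant P. falciparum strains. The drug-sensitive NF54 strain served as the wild-type reference, and fold shift was taken relative to NF54. Chloroquine and artesunate were run as control drugs.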

P. falciparum TM90 C2b = assay: 72-hour [3H]hypoxanthine incorporation assay, field adapted strain TM90 C2b; assay type: cell-based; conditions: Plasmodium falciparum, TM90, read-out: IC50, TM90 C2b
Method in brief: as §1

P. falciparum Cam3.I = assay: 72-hour [3H]hypoxanthine incorporation assay, field adapted strain Cam3.I; assay type: cell-based; conditions: Plasmodium falciparum, read-out: IC50, Cam3.I
Method in brief: as §1

P. falciparum K1 = assay: 72-hour [3H]hypoxanthine incorporation assay, field adapted strain K1; assay type: cell-based; conditions: Plasmodium falciparum, K1, read-out: IC50, K1
Method in brief: as §1

P. falciparum 7G8 = assay: 72-hour [3H]hypoxanthine incorporation assay, field adapted strain 7G8; assay type: cell-based; conditions: Plasmodium falciparum, 7G8, read-out: IC50, 7G8
Method in brief: as §1

[1] = Metabolic stability study using human liver microsomes; assay type: in vitro ADME; conditions: pooled human liver microsomes
P. falciparum 3D7 = assay: In vitro P. falciparum viability assay, 3D7 strain, 72-hour SYBR green; assay type: cell-based, Plasmodium falciparum; conditions: for IC50: Plasmodium falciparum, 3D7, 72 h, read-out: 3D7 IC50
Method in brief: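 Asexual blood-stage growth inhibition was measured on the 3D7 strain with 72 h exposure to test compound. IC50 values are geometric mean ± SEM of at least two independent experiments.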

[2] = system: P. falciparum clone E5 (PfeEF2 E134D); assay: 72 hour concentration-response assay, M5717-selected clone E5; assay type: cell-based, Plasmodium falciparum
Method in brief: (§2)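 Drug-selected P. falciparum clones carry PfeEF2 point mutations in the chloroquine-resistant Dd2-B2 background and are compared with the parental Dd2-B2 clone. […] Each clone was tested against parent by unpaired t test with Welch's correction.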

[3] = system: P. falciparum clone D6 (PfeEF2 Y186N); assay: 72 hour concentration-response assay, M5717-selected clone D6; assay type: cell-based, Plasmodium falciparum
Method in brief: as §2

[4] = system: P. falciparum clone G12 (PfeEF2 L507S); assay: 72 hour concentration-response assay, MMV692140-selected clone G12; assay type: cell-based, Plasmodium falciparum; conditions: vs parental Dd2-B2, Figure 3
Method in brief: as §2

[5] = system: P. falciparum clone D3 (PfeEF2 F770L); assay: 72 hour concentration-response assay, MMV692140-selected clone D3; assay type: cell-based, Plasmodium falciparum; conditions: IC50 vs Dd2-B2 parent
Method in brief: as §2

[6] = system: P. falciparum clone F8 (PfeEF2 L775F); assay: 72 hour concentration-response assay, M5717-selected clone F8; assay type: cell-based, Plasmodium falciparum
Method in brief: as §2

P. falciparum Dd2 (wt) = assay: In vitro intraerythrocytic antimalarial activity, Dd2; assay type: cell-based, Plasmodium falciparum
[7] = system: P. falciparum clone A3 (PfeEF2 Y719C); assay: 72 hour concentration-response assay, MMV692140-selected clone A3; assay type: cell-based, Plasmodium falciparum; conditions: vs parental Dd2-B2, Figure 3
Method in brief: as §2

[8] = system: P. falciparum Dd2 (PfeEF2); assay: In vitro intraerythrocytic antimalarial activity, lab adapted strain Dd2; assay type: cell-based; conditions: Plasmodium falciparum, DD2, read-out: IC50, Dd2 (PfeEF2)
Method in brief: (§3)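 Intraerythrocytic asexual-stage activity was measured against laboratory resistant lines, with resistance mutations introduced into a Dd2 wild-type background. Fold shift was taken relative to Dd2 wild type. Strain-matched reference inhibitors were tested on Dd2 wild type and on the mutant lines. Values are means of at least two independent experiments.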

[9] = system: P. falciparum Dd2 (Pfdhodh); assay: as above; assay type: cell-based, Plasmodium falciparum
Method in brief: as §3

[10] = system: P. falciparum Dd2 (Pfcytb); assay: as above; assay type: cell-based, Plasmodium falciparum
Method in brief: as §3

[11] = system: P. falciparum Dd2 (Pfpi4k); assay: as above; assay type: cell-based, Plasmodium falciparum
Method in brief: as §3

[12] = Plasmodium falciparum, DD2, read-out: IC50, Dd2 (wt)

SMILES: C[C@H]1[C@H](OC(=O)CCC(=O)O)O[C@@H]2O[C@@]3(C)CC[C@H]4[C@H](C)CC[C@@H]1[C@@]24OO3 [Artesunate]
IC50 (P. falciparum Dd2): 6 nM
IC50 (P. falciparum TM90 C2b): 5 nM
IC50 (P. falciparum Cam3.I): 11 nM
IC50 (P. falciparum K1): 2 nM
IC50 (P. falciparum 7G8): 2 nM

SMILES: CCN(CC)CCCC(C)Nc1ccnc2cc(Cl)ccc12 (centres unmarked) [Chloroquine]
IC50 (P. falciparum Dd2): 160 nM
IC50 (P. falciparum TM90 C2b): 140 nM
IC50 (P. falciparum Cam3.I): 180 nM
IC50 (P. falciparum K1): 200 nM
IC50 (P. falciparum 7G8): 80 nM

microsomal CLint at 1 µM [1]: 521 µL/min/mg
SMILES: COc1ccc(-n2nnnc2N2CCC(C(=O)N3CCCc4ccccc43)CC2)cc1 [Compound 7, (3,4-Dihydroquinolin-1(2H)-yl)(1-(1-(4-methoxyphenyl)-1H-tetrazol-5-yl)piperidin-4-yl)methanone]
IC50 (P. falciparum 3D7): 900 ± 140 nM

SMILES: Cc1ccccc1-n1nnnc1N1CCC(C(=O)N2CCCc3ccccc32)CC1 [Compound 8, (3,4-Dihydroquinolin-1(2H)-yl)(1-(1-(o-tolyl)-1H-tetrazol-5-yl)piperidin-4-yl)methanone]
IC50 (P. falciparum 3D7): 1400 ± 20 nM

SMILES: O=C(C1CCN(c2nnnn2-c2ccc(OC(F)(F)F)cc2)CC1)N1CCCc2ccccc21 [Compound 9]
IC50 (P. falciparum 3D7): 5500 ± 860 nM

SMILES: O=C(C1CCN(c2nnnn2-c2ccccc2)CC1)N1CCCc2c(Cl)cccc21 [Compound 17, (5-Chloro-3,4-dihydroquinolin-1(2H)-yl)(1-(1-phenyl-1H-tetrazol-5-yl)piperidin-4-yl)methanone]
IC50 (P. falciparum 3D7): 600 ± 90 nM

SMILES: O=C(C1CCN(c2nnnn2-c2ccccc2)CC1)N1CCCc2cc(Cl)ccc21 [Compound 20, (6-Chloro-3,4-dihydroquinolin-1(2H)-yl)(1-(1-phenyl-1H-tetrazol-5-yl)piperidin-4-yl)methanone]
IC50 (P. falciparum 3D7): > 25000 nM

SMILES: N#Cc1ccc2c(c1)N(C(=O)C1CCN(c3nnnn3-c3ccccc3)CC1)CCC2 [Compound 22]
IC50 (P. falciparum 3D7): > 25000 nM

SMILES: O=C(C1CCN(c2nnnn2-c2ccccc2)CC1)N1CCCc2ccc(Cl)cc21 [Compound 23, (7-Chloro-3,4-dihydroquinolin-1(2H)-yl)(1-(1-phenyl-1H-tetrazol-5-yl)piperidin-4-yl)methanone]
IC50 (P. falciparum 3D7): > 25000 nM

SMILES: O=C(C1CCN(c2nnnn2-c2ccccc2)CC1)N1CCCc2ncccc21 [Compound 24, (3,4-Dihydro-1,5-naphthyridin-1(2H)-yl)(1-(1-phenyl-1H-tetrazol-5-yl)piperidin-4-yl)methanone]
IC50 (P. falciparum 3D7): 10200 ± 750 nM

SMILES: O=C(C1CCN(c2nnnn2-c2ccccc2)CC1)N1CCCc2cnccc21 [Compound 25, (3,4-Dihydro-1,6-naphthyridin-1(2H)-yl)(1-(1-phenyl-1H-tetrazol-5-yl)piperidin-4-yl)methanone]
IC50 (P. falciparum 3D7): 10800 ± 650 nM

microsomal CLint at 1 µM [1]: 135 µL/min/mg
SMILES: CC(C)n1nnnc1N1CCC(C(=O)N2CCCc3ccccc32)CC1 [Compound 27, (3,4-Dihydroquinolin-1(2H)-yl)(1-(1-isopropyl-1H-tetrazol-5-yl)piperidin-4-yl)methanone]
IC50 (P. falciparum 3D7): 5600 ± 920 nM

microsomal CLint at 1 µM [1]: > 400 µL/min/mg
SMILES: O=C(C1CCN(c2nnnn2C2CCCC2)CC1)N1CCCc2ccccc21 [Compound 28, (1-(1-cyclopentyl-1H-tetrazol-5-yl)piperidin-4-yl)(3,4-dihydroquinolin-1(2H)-yl)methanone]
IC50 (P. falciparum 3D7): 3300 ± 480 nM

microsomal CLint at 1 µM [1]: > 400 µL/min/mg
SMILES: O=C(C1CCN(c2nnnn2C2CCCCC2)CC1)N1CCCc2ccccc21 [Compound 29]
IC50 (P. falciparum 3D7): 3500 ± 20 nM

microsomal CLint at 1 µM [1]: 83 µL/min/mg
SMILES: O=C(C1CCN(c2nnnn2-c2ccc(F)cc2)CC1)N1CCOc2ccccc21 [Compound 30]
IC50 (P. falciparum 3D7): 8900 ± 1400 nM

microsomal CLint at 1 µM [1]: > 400 µL/min/mg
SMILES: COc1ccc(-n2nnnc2N2CCC(C(=O)N3CCCc4c(Cl)cccc43)CC2)cc1 [Compound 31]
IC50 (P. falciparum 3D7): 700 ± 100 nM

microsomal CLint at 1 µM [1]: 78 µL/min/mg
SMILES: COc1ccc(-n2nnnc2N2CCC(C(=O)N3CCOc4c(Cl)cccc43)CC2)cc1 [Compound 32]
IC50 (P. falciparum 3D7): 3600 ± 1200 nM

microsomal CLint at 1 µM [1]: > 400 µL/min/mg
SMILES: O=C(C1CCN(c2nnnn2-c2ccc(N3CCCC3)cc2)CC1)N1CCCc2c(Cl)cccc21 [Compound 33]
IC50 (P. falciparum 3D7): 110 ± 10 nM

microsomal CLint at 1 µM [1]: 296 µL/min/mg
SMILES: O=C(C1CCN(c2nnnn2-c2ccc(N3CCCC3)cc2)CC1)N1CCOc2c(Cl)cccc21 [Compound 34]
IC50 (P. falciparum 3D7): 1600 ± 81 nM

microsomal CLint at 1 µM [1]: > 400 µL/min/mg
SMILES: O=C(C1CCN(c2nnnn2-c2ccc(N3CCCC3)cc2)CC1)N1CCCc2c(F)cccc21 [Compound 36, (5-fluoro-3,4-dihydroquinolin-1(2H)-yl)(1-(1-(4-(pyrrolidin-1-yl)phenyl)-1H-tetrazol-5-yl)piperidin-4-yl)methanone]
IC50 (P. falciparum 3D7): 66 ± 8 nM
improvement of antimalarial asexual blood stage in vitro potency (P. falciparum 3D7; relative to hit compound 2, 72-hour 3D7 assay): 30 fold

SMILES: O=C(NCCN1CCCC1)c1cc(-c2ccc(CN3CCOCC3)cc2)nc2ccc(F)cc12 [Compound M5717]
Fold shift, clone E5 ([2]; IC50 vs Dd2-B2 parent): 27x fold
IC50 ([2]; Plasmodium falciparum, 72 h, read-out: IC50, clone E5): 5.8 nM
Fold shift, clone D6 ([3]; IC50 vs Dd2-B2 parent): 14700x fold
IC50 ([3]; Plasmodium falciparum, D6, 72 h, read-out: IC50, clone D6): 3100 nM
Cross resistance of compound 2-selected clone G12 [4]: not cross‐resistant
Fold shift, clone D3 [5]: 1.6 fold
Fold shift, clone F8 ([6]; IC50 vs Dd2-B2 parent): 3100x fold
IC50 ([6]; Plasmodium falciparum, 72 h, read-out: IC50, clone F8): 660 nM
IC50 (P. falciparum Dd2 (wt); [12]): 2 nM
Cross resistance of compound 2-selected clone A3 [7]: not cross‐resistant
IC50 [8]: 3100 nM

SMILES: Cc1cc(Nc2ccc(S(F)(F)(F)(F)F)cc2)n2nc(C(C)(F)F)nc2n1 [DSM265]
IC50 ([9]; Plasmodium falciparum, DD2, read-out: IC50, Dd2 (Pfdhodh)): 143 nM
fold shift, Dd2 (Pfdhodh) ([9]; vs Dd2 (wt)): 18 fold
IC50 (P. falciparum Dd2 (wt); [12]): 8 nM

SMILES: COc1cc2[nH]c(C)c(-c3ccc(Oc4ccc(OC(F)(F)F)cc4)cc3)c(=O)c2cc1Cl [ELQ300]
IC50 ([10]; read-out: IC50, Dd2 (Pfcytb), reference compound): 254 nM
fold shift, Dd2 (Pfcytb) ([10]; vs Dd2 (wt)): 13 fold
IC50 (P. falciparum Dd2 (wt); read-out: IC50, Dd2 (wt), reference compounds): 19 nM

SMILES: CS(=O)(=O)c1ccc(-c2cnc(N)c(-c3ccc(C(F)(F)F)nc3)c2)cc1 [MMV390048]
IC50 ([11]; Plasmodium falciparum, DD2, read-out: IC50, Dd2 (Pfpi4k)): 102 nM
fold shift, Dd2 (Pfpi4k) ([11]; vs Dd2 (wt)): 4.8 fold
IC50 (P. falciparum Dd2 (wt); [12]): 21.2 nM
